In one assay the test system is NCI-H1299. In words: Inhibition of camptothecin-induced cell cycle arrest in NCI-H1299 cells after 8 hrs. The format is functional, cell-based. The conditions noted are these: Homo sapiens, NCI-H1299, 8 h. The method in brief:
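NCI-H1299 lung carcinoma cells held 16 h in camptothecin to arrest, then exposed to inhibitor a further 8 h. Escape into mitosis scored by mitosis-specific nucleolin phosphorylation, quantified with an antibody-coated bead-based assay.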

Assay [1] has as its target T1, Serine/threonine-protein kinase Chk1 (Homo sapiens, UniProt O14757).
T1 sequence (O14757 whole entry): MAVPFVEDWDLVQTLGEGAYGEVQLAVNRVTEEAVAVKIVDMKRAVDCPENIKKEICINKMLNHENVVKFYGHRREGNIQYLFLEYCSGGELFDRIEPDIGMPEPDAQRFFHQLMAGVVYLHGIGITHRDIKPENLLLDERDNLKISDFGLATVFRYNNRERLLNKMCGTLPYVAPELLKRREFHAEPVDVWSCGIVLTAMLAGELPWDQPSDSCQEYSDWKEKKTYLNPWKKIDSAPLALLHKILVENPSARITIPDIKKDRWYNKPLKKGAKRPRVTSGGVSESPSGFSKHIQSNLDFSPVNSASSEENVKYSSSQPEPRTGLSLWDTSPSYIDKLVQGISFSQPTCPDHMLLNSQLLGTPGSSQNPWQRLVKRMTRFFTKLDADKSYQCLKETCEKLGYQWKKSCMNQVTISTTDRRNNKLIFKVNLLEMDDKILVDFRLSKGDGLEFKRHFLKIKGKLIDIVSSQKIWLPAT
In words: Inhibition of Chk1 by fluorescence assay.

pEC50, pIC50: −log10 of the molar value.

As for `Cc1[nH]nc2c1c(=O)n(CCCN)c1ccc(Cl)cc21`, in the assay with NCI-H1299, the pEC50 is 6.80. This molecule also had a negative-log IC50 (pIC50) in assay [1] of 8.92. `Cc1[nH]nc2c1c(=O)[nH]c1ccccc12` showed a negative-log IC50 (pIC50) in assay [1] of 5.86. Consider `Cc1[nH]nc2c1c(OCCCN)nc1ccc(Cl)cc12`, for which, in the assay on NCI-H1299, the pEC50 was 4.99. The pIC50 in assay [1] was 7.19. The like results for `Cc1[nH]nc2c1c(=O)n(CCCCN)c1ccc(Cl)cc21` were, in that order, 6.00 and 7.70. As for `Cc1cccc2c1[nH]c(=O)c1c(C)[nH]nc12`, the negative-log IC50 (pIC50) in assay [1] is 5.83. Turning to `Cc1[nH]nc2c1c(=O)[nH]c1cc3ccccc3cc12`, the negative-log EC50 (pEC50) in the assay on NCI-H1299 was 6.15. In assay [1], this molecule gave a negative logarithm of the IC50 (pIC50) of 7.54.

For `Cc1[nH]nc2c1c(=O)n(CCN)c1ccc(Cl)cc21`, the negative-log EC50 (pEC50) in the assay with NCI-H1299 was 6.01. In assay [1], the negative-log IC50 (pIC50) is 7.44.

For the molecule `Cc1[nH]nc2c1c(=O)[nH]c1ccc(Cl)cc12`, in the assay on NCI-H1299, the negative logarithm of the EC50 (pEC50) is 5.53. Also, in assay [1], the negative logarithm of the IC50 (pIC50) is 7.40. For `Cc1[nH]nc2c1c(=O)[nH]c1cc3c(cc12)CCCC3` the same measures were 5.92 and 6.89. As to `CC(=O)Nc1ccc2[nH]c(=O)c3c(C)[nH]nc3c2c1`, the pIC50 in assay [1] was 5.15.

Take `Cc1[nH]nc2c1c(=O)[nH]c1cc(Cl)ccc12`: the pIC50 in assay [1] was 5.70.

Regarding `Cc1[nH]nc2c1c(=O)[nH]c1cccc(C)c12`, the pIC50 in assay [1] was < 4.00.

For `CCn1c(=O)c2c(C)[nH]nc2c2cc3c(cc21)CN(C(=O)NCCN)CC3`, the pEC50 in the assay with NCI-H1299 is < 5.00. The molecule further showed a pIC50 in assay [1] of 7.92. The like results for `CCn1c(=O)c2c(C)[nH]nc2c2cc3c(cc21)CN(C(=O)CN)CC3` were, in that order, < 5.00 and 7.74.

With `Cc1[nH]nc2c1c(OCCN)nc1ccc(Cl)cc12`, the negative logarithm of the IC50 (pIC50) in assay [1] was 6.07. Same read-out and setting: for `Cc1[nH]nc2c1c(=O)[nH]c1c(CCCN)c(C3CCCCC3)c(C3CCCCC3)cc12` the value was 6.54.

`Cc1ccc2[nH]c(=O)c3c(C)[nH]nc3c2c1` gave a negative logarithm of the IC50 (pIC50) in assay [1] of 6.64. The pIC50 values of the last two molecules are within 0.2 log units of each other. In the case of `CCn1c(=O)c2c(C)[nH]nc2c2cc3c(cc21)CN(S(=O)(=O)CCN)CC3`, in the assay on NCI-H1299, the pEC50 is < 5.00. The negative logarithm of the IC50 (pIC50) in assay [1] was 8.00. The like results for `Cc1[nH]nc2c1c(=O)n(C[C@@H](F)CN)c1cc(C3CCCCC3)c(C3CCCCC3)cc21` were, in that order, 7.08 and 8.49. In assay [1], `Cc1[nH]nc2c1c(NCCCN)nc1ccc(Cl)cc12` gave a pIC50 of 6.66. On the same count and under the same terms, as for `Cc1[nH]nc2c1c(=O)[nH]c1cccc(Cl)c12`, the figure is 4.54; as for `Cc1[nH]nc2c1c(=O)[nH]c1c(/C=C/CN)c(C3CCCCC3)c(C3CCCCC3)cc12`, 7.24. The same measure, in the same setting: for `Cc1[nH]nc2c1c(NCCN)nc1ccc(Cl)cc12` the value was 7.22. For `Cc1[nH]nc2c1c(=O)n(C[C@H](F)CN)c1cc(C3CCCCC3)c(C3CCCCC3)cc21`, the pEC50 with NCI-H1299 was 7.19. In assay [1], this molecule showed a negative logarithm of the IC50 (pIC50) of 8.51.

For the origin of these results see ChEMBL document CHEMBL1139824, “Optimization of a pyrazoloquinolinone class of Chk1 kinase inhibitors” (Bioorg Med Chem Lett, 2007).
